Test results from ChEMBL document CHEMBL1156947, “Halogenated analogs of 1'-acetoxychavicol acetate, Rev-export inhibitor from Alpinia galanga, designed from mechanism of action” (Bioorg Med Chem Lett, 2010).
Values after ≈ are worked out from the molar mass of the structure shown.

Key:
[1] = tested on: Human immunodeficiency virus 1; assay: Inhibition of HIV1 Rev nuclear export in Saccharomyces pombe expressing GST-NLS-GFP-RevNES fused protein assessed as cellular distribution after 3 hrs by fluorescence microscopy
Summary of the method: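 Fission yeast colony grown 24 h at 37 °C in thiamine-free MM medium to induce the GST-NLS-GFP-RevNES fusion. Cells then exposed to samples in medium with 1% DMSO for 3 h at 37 °C. Fusion-protein distribution checked by fluorescence microscopy to give MIC values.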

[2] = Stability assessed as compound remaining up to 180 mins in presence of in fetal bovine serum; type: ADME; details: cattle, 3 h
Summary of the method: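 Sample (0.2 mM ethanol stock) added to RPMI1640 containing 10% FBS, held at 37 °C for 0, 30, 60 or 180 min. Mixture extracted with EtOAc, residue taken up in acetonitrile. Remaining compound measured by reversed-phase HPLC (C18, acetonitrile–water gradient, UV 220 nm), in triplicate.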

[3] = Inhibition of HIV1 HA-tagged Rev nuclear export expressed in human HeLa cells assessed as cellular localization after 12 hrs by FITC-labelled indirect fluorescence microscopy; type: cell-based; details: Human immunodeficiency virus 1, HeLa
Summary of the method: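 HeLa cells (1.0 × 10^5) grown on coverslips in DMEM with 10% FBS, 37 °C, 5% CO2, 24 h. Co-transfected 16 h with plasmids for HA-tagged Rev and Gag (pCRRE/ΔRev). Samples added in medium with 1% DMSO, 12 h at 37 °C. Cells fixed in 4% formaldehyde, methanol-treated, blocked with 10% FBS, then anti-HA and FITC anti-mouse IgG. Rev localization scored by fluorescence microscopy and image analysis.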

Compound: C=C[C@H](OC(=O)OCCC)c1ccc(OC(=O)OCCC)cc1
- MIC [1]: 10 µM (≈ 3.22 µg/mL)
- Stability [2]: Stable

Compound: C=C[C@H](OC(=O)OCC)c1ccc(OC(=O)OCC)cc1
- MIC [1]: 25 µM (≈ 7.36 µg/mL)
- Stability [2]: Stable

Compound: C=C[C@H](OC(=O)OC(C)C)c1ccc(OC(=O)OC(C)C)cc1
- MIC [1]: > 50 µM
- Stability [2]: Stable

Compound: C=C[C@H](OC(=O)OC(C)(C)C)c1ccc(OC(=O)OC(C)(C)C)cc1
- MIC [1]: > 50 µM
- Stability [2]: Stable

Compound: C=C[C@H](OC(=O)C(C)C)c1ccc(OC(C)=O)cc1
- MIC [1]: 19 µM (≈ 4.98 µg/mL)

Compound: C=C[C@H](OC(=O)NCCC)c1ccc(OC(=O)NCCC)cc1
- MIC [1]: > 50 µM
- Stability [2]: Stable

Compound: C=C[C@H](OC(=O)NC(C)C)c1ccc(OC(=O)NC(C)C)cc1
- MIC [1]: > 50 µM
- Stability [2]: Stable

Compound: C=C[C@H](OC(C)=O)c1ccc(OC(C)=O)c(F)c1
- IC50 [3]: 480 nM
- MIC [1]: 1.7 µM (≈ 0.429 µg/mL)

Compound: C=C[C@H](OC(=O)OC)c1ccc(OC(=O)OC)cc1
- MIC [1]: 25 µM (≈ 6.66 µg/mL)
- Stability [2]: Stable

Compound: C=C[C@H](OC(=O)OC(C)C)c1ccc(OC(C)=O)cc1
- MIC [1]: > 50 µM

Compound: C=C[C@H](OC(=O)CCC)c1ccc(OC(C)=O)cc1
- MIC [1]: 19 µM (≈ 4.98 µg/mL)

Compound: C=C[C@H](OC(=O)NC(C)(C)C)c1ccc(OC(=O)NC(C)(C)C)cc1
- MIC [1]: > 50 µM
- Stability [2]: Stable

Compound: C=C[C@H](OC(=O)NCC)c1ccc(OC(=O)NCC)cc1
- MIC [1]: > 50 µM
- Stability [2]: Stable

Compound: C=C[C@H](OC(C)=O)c1ccc(OC(C)=O)cc1 [1'-ACETOXYCHAVICOL ACETATE]
- IC50 [3]: 980 nM
- MIC [1]: 4.3 µM

Compound: C=C[C@H](OC(=O)NC)c1ccc(OC(=O)NC)cc1
- MIC [1]: > 50 µM
- Stability [2]: Stable

Compound: C=C[C@H](OC(=O)OCCC)c1ccc(OC(C)=O)cc1
- MIC [1]: 26 µM (≈ 7.24 µg/mL)

Compound: C=C[C@H](OC(C)=O)c1ccc(OC(C)=O)c(F)c1F
- IC50 [3]: 130 nM
- MIC [1]: 1.4 µM (≈ 0.378 µg/mL)

Compound: C=C[C@H](OC(C)=O)c1ccc(OC(C)=O)c(Cl)c1
- IC50 [3]: 620 nM
- MIC [1]: 2.2 µM (≈ 0.591 µg/mL)

Compound: C=C[C@H](OC(C)=O)c1ccc(OC(C)=O)c(Br)c1
- IC50 [3]: 490 nM
- MIC [1]: 1.7 µM (≈ 0.532 µg/mL)
